In the library only some 2.3% were active in any assay of this set; here they are far more common.
F508del corr: F508del CFTR correction, initial screen, CFBE line, single point; CFBE cells, YFP halide quenching; stimulated with forskolin plus potentiator P3; % fluorescence drop versus neutral controls; activity (quench increase), % at 7.58 µM; 0.36% of 350,000 active; AID 720511, 2013;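 active = mean added fluorescence quench of at least 8% versus neutral control, with both replicates also reaching 8%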;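 also: cells transiently co-express mutant CFTR-F508del with the halide-sensitive YFP; corrector assay measuring rescue of mutant channel to the surface after 24 h compound exposure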
PAX8 inh HTS: inhibitors of PAX8-driven TPO luciferase reporter, primary screen, RMG-I cells, single concentration; SteadyGlo, 24 h; 1.2% of 360,000 active; inhibition, % at 12.6 µM;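 active = mean replicate inhibition at least 60% with every replicate also reaching 60%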;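 also: luciferase light reporting Pax8 driven TPO promoter activity; plate controls were median of neutral control wells for no effect and mitoxantrone controls for full effect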
PGC1a acetyl inh: inhibitors of PGC1a acetylation signal, primary screen, cell-based, U2OS, AlphaScreen, inhibitor mode; AlphaScreen anti-acetyl-lysine; with virally co-expressed GCN5 acetyltransferase; inhibition, % at 15.6 µM; 0.17% of 350,000 active;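 active = every replicate shows inhibition of at least 40%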;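 also: 0% = neutral control wells and 100% = positive control wells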
FN deposit inh: inhibitors of fibronectin matrix deposition, primary screen, AH1F cells, Alexa488-fibronectin fluorescence, plate reader; AH1F fibroblasts, overnight; inhibition, % at 12.6 µM; AID 743247, 2014; 0.086% of 350,000 active;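 active = mean inhibition across replicates of 30% or more, regardless of how many single replicates reach that level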;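 also: positive control wells lacked labelled fibronectin entirely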
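material = AH1F fibroblast monolayer depositing Alexa488-labelled fibronectin into matrix | amount = 10000 AH1F cells/well | buffer or medium = DMEM plus 2% serum, read in PBS | incubation = 1 h cell adhesion before compound, then overnight fibronectin incubation | detection = fluorescence at 485 nm excitation, 525 nm emission | evaluation = percent inhibition as loss of matrix-bound fibronectin fluorescence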
EWS-Fli inh: EWS/Fli-driven NR0B1 reporter inhibitors, primary screen, A673 cells, NR0B1 luciferase, luminescence, MLPCN library; 0.67% of 350,000 active; viability-normalised; inhibition, % at 12.6 µM;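 active = mean inhibition of at least 50% after viability correction, with every replicate also passing that limit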;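 also: firefly luciferase signal divided by Alamar Blue viability fluorescence both relative to DMSO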
Env fusion inh: inhibitors of HIV-1 Env-driven cell-cell fusion, primary screen, HeLa-JRFL effector, CEM21 target cells, luciferase | inhibition, % at 12.3 µM | 1.1% of 360,000 active | AID 651610, 2012;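 active = mean replicate inhibition score of at least 50 and every replicate individually at or above 50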;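 also: 0% = plate neutral controls and 100% = maraviroc near 300 nM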
* = called active by the depositor; u = inconclusive; x = no result shown; [ ] = remark or other dose.

SMILES	F508del corr	PAX8 inh HTS	PGC1a acetyl inh	FN deposit inh	EWS-Fli inh	Env fusion inh
Cc1ccccc1Oc1cc(-n2ncc(Cl)c(Cl)c2=O)ncn1	x	-20	69*	14	42	-12
COc1ccc(S(=O)(=O)Nc2ccc3c(c2)CC(=O)N([C@H](C)CO)C[C@H](C)[C@@H](CN(C)Cc2ccc(-c4ccccc4)cc2)O3)cc1	0	76*	-18	x	-3	-13[16.7 µM]
Cc1cccc(-c2ccc(C3[C@@H]4CN(C(=O)Nc5ccccc5)C[C@H]3N4)cc2)c1 (stereo partly drawn)	-1	-3	-15	3	27	x
COc1cccc(CN2CCC2(C)C(=O)Nc2cccc(Oc3ccccc3)c2)c1OC (stereo not drawn)	-2	32	-10	-3	11	86*
C[C@H](CO)N1C[C@H](C)[C@@H](CN(C)Cc2ccncc2)Oc2ccc(NC(=O)Nc3ccc(C(F)(F)F)cc3)cc2CC1=O	-1	90*	-30	x	x	x
CNC[C@@H]1Oc2c(NS(C)(=O)=O)cccc2C(=O)N(C)C[C@H]1C	x	x	x	1	x	x
CCCNC(=O)N1CC2(CCN(Cc3cccnc3)CC2)c2c(n(C)c3cc(OC)ccc23)[C@H]1CO	-3	x	1	x	-2	x
COc1ccc2c3c([nH]c2c1)[C@@H](CO)N(C(=O)Nc1ccc(F)cc1)CC31CCN(S(C)(=O)=O)CC1	1	21	-4	x	2	x
Cc1occc1C(=O)Nc1sccc1C(N)=O	1	-38	4	x	-21	-117
CCN(CC)C1=CC2=CC(=C(C#N)C#N)CCC2CC1 (stereo not drawn)	40*	21	x	-77	45	9
Cc1ccc(Nc2nc(CSc3nnc(-c4cccnc4)n3-c3ccccc3F)cs2)cc1	8.6*	5	x	2	1	11
Cc1ccc(C(=O)N/N=C/c2ccc([N+](=O)[O-])s2)cc1	x	x	-11	x	x	x
C=CCN(C(C(=O)OC)C(C)C)S(=O)(=O)CCNCc1ccccc1 (stereo not drawn)	0	-4	-22	12	6	u
COc1ccccc1NC(=O)Nc1ccc2c(c1)C(=O)N(C)C[C@H](OC)[C@H](C)CN[C@H](C)CO2	-4	-8	0	x	-7	5[16.7 µM]
CC(C)(C)C1CCC2(CC1)NC(=S)N(c1ccccc1)N2 (stereo not drawn)	x	x	-3	-8	x	-45
Cc1nc(N2CCN(C)CC2)c2sc(=S)n(-c3ccccc3)c2n1	-1	-26	x	2	-14	18
O=C(CCc1ccc(S(=O)(=O)N2CCOCC2)cc1)Nc1nc(COc2ccccc2)cs1	x	x	6	-1	x	80*
COc1cccc(Nc2nnc(SCC(=O)N(CC(C)C)CC(C)C)s2)c1	x	x	-4	x	x	x
COc1ccc(-c2ccc(C)cc2)cc1[C@H]1[C@H]2C=CC[C@@H](C)[C@@H]2C(=O)N1Cc1ccccc1	1	-13	-5	-7	22	56*
O=C(Nc1ccc(O)c(-c2nc3ccccc3o2)c1)C1(c2ccc([N+](=O)[O-])cc2)CCCC1	x	10	-17	6	x	55*
CCCC(=O)Nc1ccc2c(c1)C(=O)N(C)C[C@@H](OC)[C@H](C)CN(C(=O)CN1CCOCC1)[C@H](C)CO2	8.4*	1	-7	10	7	-1[16.7 µM]
CCOc1ccc(N(CC(=O)Nc2ccccc2C)S(=O)(=O)c2c(C)noc2C)cc1	2	29	-3	3	58*	-24
Cn1c(CN2CCCCC2)nc2cc(NC(=O)c3ccc(Cl)cc3)ccc21	x	x	12	-2	x	79*
COCCCN=C1NN=C(c2cc(C)n(Cc3ccco3)c2C)CS1	18*	-35	x	16	54*	-92
C[C@H]1CN([C@@H](C)CO)C(=O)Cc2cc(NC(=O)C3CCCCC3)ccc2O[C@@H]1CN(C)S(=O)(=O)c1cccs1	1	-2	5	x	-3	14[16.7 µM]
Cc1ccc(S(=O)(=O)Nc2ccc3c(c2)C(=O)N([C@@H](C)CO)C[C@H](C)[C@@H](CN(C)C(=O)Nc2cccc4ccccc24)OCCCC[C@H](C)O3)cc1	-1	70*	-20	-5	14	43[16.7 µM]
CN(C)CC(=O)Nc1ccc2c(c1)[C@@H]1C[C@H](CC(=O)N3CCc4ccccc4C3)O[C@@H](CO)[C@@H]1O2	-3	-6	2	4	-7	-1[16.7 µM]
CCCNC(=O)N[C@@H]1CC[C@H](CC(=O)NC2CCCCC2)O[C@@H]1CO	-1	-7	3	-7	-1	-1[16.7 µM]

High-throughput results: PubChem BioAssay, Broad Institute
